Experimental data: ChEMBL document CHEMBL1833955, “Optimization of (arylpiperazinylbutyl)oxindoles exhibiting selective 5-HT₇ receptor antagonist activity” (J Med Chem, 2011)

Key:
[1] = Drug level in NMRI mouse brain at 1 mg/kg, ip after 30 mins by HPLC/MS/MS analysis; type: ADME, organism-based; design: dose 1 mg/kg, route intraperitoneal; settings: read-out: Drug uptake
Outline: (§1)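 Male NMRI mice, 25–30 g, given four compounds together ip as a cassette suspension in 0.4% methyl cellulose (n = 3/dose). After 30 min, vena cava blood and brain collected. Brain homogenised in 4 volumes of water; samples extracted with acetonitrile–water 3:1 and analysed by gradient HPLC-MS/MS against spiked calibrators. Brain/plasma given as percentage.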

[2] = biological target: T1, Adrenergic receptor alpha-1 (Rattus norvegicus, UniProt P15823+P23944+P43140); assay: Displacement of [3H]prazosin from alpha1-adrenergic receptor in rat frontal cortex membrane after 45 mins by scintillation spectrometry; type: cell membranes
T1 sequence (P15823 whole entry): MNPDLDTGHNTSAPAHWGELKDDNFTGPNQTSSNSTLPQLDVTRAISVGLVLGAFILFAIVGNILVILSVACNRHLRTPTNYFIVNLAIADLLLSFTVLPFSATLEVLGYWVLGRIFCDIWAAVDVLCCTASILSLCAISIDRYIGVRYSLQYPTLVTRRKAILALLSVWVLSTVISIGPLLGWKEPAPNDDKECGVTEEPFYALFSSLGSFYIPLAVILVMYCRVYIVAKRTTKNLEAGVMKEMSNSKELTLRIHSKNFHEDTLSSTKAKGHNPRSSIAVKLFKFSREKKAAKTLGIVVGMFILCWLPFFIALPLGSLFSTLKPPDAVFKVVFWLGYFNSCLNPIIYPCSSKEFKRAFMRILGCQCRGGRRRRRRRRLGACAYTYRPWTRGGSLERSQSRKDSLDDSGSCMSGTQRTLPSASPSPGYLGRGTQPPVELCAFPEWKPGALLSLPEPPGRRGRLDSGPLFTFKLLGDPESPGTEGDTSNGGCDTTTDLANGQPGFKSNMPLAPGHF
T1 sequence (P23944 whole entry): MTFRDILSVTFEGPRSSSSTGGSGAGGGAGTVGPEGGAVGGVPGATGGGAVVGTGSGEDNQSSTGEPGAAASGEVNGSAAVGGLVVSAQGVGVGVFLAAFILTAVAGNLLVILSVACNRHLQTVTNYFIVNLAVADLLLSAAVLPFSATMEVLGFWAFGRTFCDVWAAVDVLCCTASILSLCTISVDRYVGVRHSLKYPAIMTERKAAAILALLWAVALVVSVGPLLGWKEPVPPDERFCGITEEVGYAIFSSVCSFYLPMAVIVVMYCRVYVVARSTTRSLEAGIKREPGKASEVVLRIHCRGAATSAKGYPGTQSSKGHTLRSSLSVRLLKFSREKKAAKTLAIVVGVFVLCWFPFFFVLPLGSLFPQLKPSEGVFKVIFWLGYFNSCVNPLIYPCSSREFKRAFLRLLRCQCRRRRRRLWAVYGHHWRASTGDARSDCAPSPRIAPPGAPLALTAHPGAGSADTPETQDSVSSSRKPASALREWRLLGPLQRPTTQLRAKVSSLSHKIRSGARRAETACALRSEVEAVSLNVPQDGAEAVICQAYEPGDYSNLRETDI
T1 sequence (P43140 whole entry): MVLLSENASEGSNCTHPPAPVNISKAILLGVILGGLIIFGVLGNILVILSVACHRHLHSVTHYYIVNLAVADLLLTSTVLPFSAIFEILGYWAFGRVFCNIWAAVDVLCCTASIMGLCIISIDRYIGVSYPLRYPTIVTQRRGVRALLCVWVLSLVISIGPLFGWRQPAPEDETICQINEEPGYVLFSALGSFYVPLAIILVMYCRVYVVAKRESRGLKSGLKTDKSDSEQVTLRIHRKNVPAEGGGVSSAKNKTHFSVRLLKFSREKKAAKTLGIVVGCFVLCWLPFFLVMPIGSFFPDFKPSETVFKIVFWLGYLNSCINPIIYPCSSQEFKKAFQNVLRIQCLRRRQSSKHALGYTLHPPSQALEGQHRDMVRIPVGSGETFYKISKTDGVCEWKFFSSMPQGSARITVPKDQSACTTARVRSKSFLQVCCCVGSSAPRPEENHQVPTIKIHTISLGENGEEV
Outline: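 Rat frontal cortex tissue frozen on dry ice, homogenised in 50 mM Tris-HCl pH 7.7 and washed by centrifugation. [3H]prazosin at 0.6 nM; 10 μM prazosin defines nonspecific binding. 45 min at 25 °C, GF/B filtration, scintillation counting. Triplicates; Ki from two nine-concentration curves fitted to a single-site model.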

[3] = Plasma concentration in NMRI mouse at 3 mg/kg, ip after 30 mins by HPLC-MS/MS analysis; type: ADME, organism-based; design: dose 3 mg/kg, route intraperitoneal; outline: as §1
Rattus norvegicus = assay: Anxiolytic activity in ip dosed Wistar rat assessed as number of punished licks administered 30 mins prior to test by conflict drinking Vogel test; type: functional; settings: read-out: MED
Outline: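 Male Wistar rats, 160–180 g, water-deprived 48 h and fasted 24 h. Drug or vehicle given ip 30 min before testing, carried out in a quiet room at 23 °C between 07:30 and 13:00. Modified Vogel procedure. Mean ± SEM tolerated shocks per group, one-way ANOVA with Duncan's test; MED reported.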

[4] = Selectivity ratio of Ki for alpha1-adrenergic receptor in rat frontal cortex membrane to Ki for human 5-HT7 receptor; type: cell membranes
[5] = biological target: 5-hydroxytryptamine receptor 7 (Homo sapiens, UniProt P34969); assay: Displacement of [3H]CT from human 5-HT7 receptor expressed in CHO cells by scintillation spectrometry; type: cell-based
Outline: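 Cloned human 5-HT7 receptor from CHO cells, run under the supplier's recommended conditions with [3H]CT. Nonspecific binding with 25 μM clozapine. Ended by GF/C filtration, then scintillation counting. Ki taken from two nine-concentration displacement curves run in triplicate, single-site fit.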

[6] = Drug level in NMRI mouse brain at 3 mg/kg, ip after 30 mins by HPLC/MS/MS analysis; type: ADME, organism-based; design: dose 3 mg/kg, route intraperitoneal; settings: read-out: Drug uptake; outline: as §1
[7] = Plasma concentration in NMRI mouse at 10 mg/kg, ip after 30 mins by HPLC-MS/MS analysis; type: ADME, organism-based; design: dose 10 mg/kg, route intraperitoneal; outline: as §1
[8] = Metabolic stability in human liver microsomes after 60 mins by HPLC-MS/MS analysis; type: ADME, Microsome; settings: read-out: Stability
Outline: (§2)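 Test compound at 100 nM final incubated with rat or human liver microsomes (0.33 mg/mL) at 37 °C for 0, 5, 15, 30 and 60 min. Buffer Tris-HCl pH 7.4 with Mg2+ and BSA. Reaction started with NADPH and stopped with ice-cold MeOH. Parent compound measured by HPLC-MS/MS, positive-ion MRM.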

Mus musculus [9] = assay: Anxiolytic activity in ip dosed NMRI mouse assessed as behavioral activity administered 30 mins prior to test measured up to 5 mins by light-dark test; type: functional; settings: read-out: MED
Outline: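 Male NMRI mice, 25–33 g, housed in the dark, dosed ip 30 min before test. Each mouse placed in the centre of the lit side of an automated two-compartment chamber under a 2-lx light. Activity recorded for 5 min: time in each area, transitions, horizontal and vertical activity. Means ± SEM, one-way ANOVA with Duncan's test; MED reported.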

[10] = Plasma concentration in NMRI mouse at 1 mg/kg, ip after 30 mins by HPLC-MS/MS analysis; type: ADME, organism-based; design: dose 1 mg/kg, route intraperitoneal; outline: as §1
[11] = Metabolic stability in rat liver microsomes after 60 mins by HPLC-MS/MS analysis; type: ADME, Microsome; settings: read-out: Stability; outline: as §2
[12] = Selectivity ratio of Ki for 5-HT1A receptor in rat frontal cortex membrane to Ki for human 5-HT7 receptor; type: cell membranes
[13] = Drug level in NMRI mouse brain at 10 mg/kg, ip after 30 mins by HPLC/MS/MS analysis; type: ADME, organism-based; design: dose 10 mg/kg, route intraperitoneal; settings: read-out: Drug uptake; outline: as §1
[14] = biological target: T2, 5-hydroxytryptamine receptor 1A (Rattus norvegicus, UniProt P19327); assay: Displacement of [3H]8-OH-DPAT from 5-HT1A receptor in rat frontal cortex membrane after 45 mins by scintillation counting; type: cell membranes
T2 sequence (P19327 whole entry): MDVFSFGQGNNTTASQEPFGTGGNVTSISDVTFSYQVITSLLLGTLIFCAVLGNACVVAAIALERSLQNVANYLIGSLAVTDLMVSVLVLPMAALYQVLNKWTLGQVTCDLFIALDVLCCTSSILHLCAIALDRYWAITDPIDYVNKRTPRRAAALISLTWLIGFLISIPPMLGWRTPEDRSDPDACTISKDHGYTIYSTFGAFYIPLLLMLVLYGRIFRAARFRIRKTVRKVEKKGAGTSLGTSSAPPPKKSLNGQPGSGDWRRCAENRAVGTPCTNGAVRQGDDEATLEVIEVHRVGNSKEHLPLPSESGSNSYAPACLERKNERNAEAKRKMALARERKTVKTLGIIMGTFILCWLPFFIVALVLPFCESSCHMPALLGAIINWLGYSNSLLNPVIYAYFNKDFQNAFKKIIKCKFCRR
Outline: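 Membranes from adult rat frontal cortex, prepared in 50 mM Tris-HCl pH 7.7 with washes and a 37 °C preincubation. Incubation buffer: 6.66 mM CaCl2, 16.66 μM pargyline, 0.166% ascorbic acid. Ligand 1.5 nM [3H]8-OH-DPAT; 10 μM 5-HT defines nonspecific binding. 45 min at 25 °C, GF/B filtration, scintillation counting. Triplicates; Ki from two nine-point curves, single-site fit.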

[15] = biological target: T3, 5-hydroxytryptamine receptor 1A (Rattus norvegicus) (UniProt P19327); assay: Displacement of [3H]8-OH-DPAT from 5-HT1A receptor in rat frontal cortex membrane at 10^-7 M after 45 mins by scintillation counting; type: cell membranes
T3 sequence (whole entry): T2 sequence (P19327 whole entry)

Mus musculus [16] = assay: Antidepressant activity in ip dosed NMRI mouse assessed as decrease in immobility time administered 30 mins prior to test measured last 4 mins of 6 mins testing period by forced swimming test; type: functional; settings: read-out: MED
Outline: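 Mice given drug or vehicle ip 30 min before test. Each mouse placed in a 17.7 cm high, 12 cm diameter glass cylinder holding 25 °C water to 12.5 cm depth, four mice at a time. Immobility (floating, only movements keeping head above water) timed over the last 4 min of a 6 min session.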

Sequence of 5-hydroxytryptamine receptor 7 (P34969 whole entry): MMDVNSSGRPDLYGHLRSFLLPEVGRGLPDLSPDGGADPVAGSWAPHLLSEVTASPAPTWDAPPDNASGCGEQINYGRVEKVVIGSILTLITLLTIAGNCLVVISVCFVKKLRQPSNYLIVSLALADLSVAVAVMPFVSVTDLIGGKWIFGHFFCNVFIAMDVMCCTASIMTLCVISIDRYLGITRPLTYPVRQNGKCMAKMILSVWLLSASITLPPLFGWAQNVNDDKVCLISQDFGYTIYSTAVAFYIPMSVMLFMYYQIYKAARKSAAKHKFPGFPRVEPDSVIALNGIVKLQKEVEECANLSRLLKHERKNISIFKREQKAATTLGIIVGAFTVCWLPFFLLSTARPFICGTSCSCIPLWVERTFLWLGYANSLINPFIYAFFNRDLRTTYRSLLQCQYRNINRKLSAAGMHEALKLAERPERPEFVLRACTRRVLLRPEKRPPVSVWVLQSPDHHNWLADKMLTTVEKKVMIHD

Row | SMILES | concentration at 0.5 h [1] | Ki [2] | concentration at 0.5 h [3] | minimal effective dose (Rattus norvegicus) | Ratio Ki [4] | Ki [5] | concentration at 0.5 h [6] | concentration at 0.5 h [7] | remaining at 1 h [8] | minimal effective dose (Mus musculus [9]) | concentration at 0.5 h [10] | remaining at 1 h [11] | Ratio Ki [12] | concentration at 0.5 h [13] | Ki [14] | inhibition [15] | minimal effective dose (Mus musculus [16])
1 | CCC1(CCCCN2CCN(c3cccc(Cl)c3)CC2)C(=O)Nc2ccccc21 (stereo not drawn) | 65 nM | 31 nM | 168 nM | > 10 mg/kg | 78 | 0.4 nM | 613 nM | 272 nM | 31% | > 20 mg/kg | 22 nM | 4% | 115 | 824 nM | 46 nM | – | –
2 | CCC1(CCCCN2CCN(c3ccc(Cl)cc3)CC2)C(=O)Nc2ccc(F)cc21 (stereo not drawn) | 51 nM | 190 nM | 211 nM | – | 68 | – | 186 nM | 271 nM | 36% | > 10 mg/kg | 44 nM | 17% | > 100 | 342 nM | – | 9% | –
3 | O=C1Nc2ccccc2C1CCCCN1CCN(c2cccc(Cl)c2)CC1 (stereo not drawn) | 216 nM | 26 nM | 114 nM | – | 53 | – | 827 nM | 744 nM | 39% | > 10 mg/kg | 21 nM | 9% | 135 | 4310 nM | 66 nM | – | –
4 | CCC1(CCCCN2CCN(c3ccc(F)cc3)CC2)C(=O)Nc2ccccc21 (stereo not drawn) | 62 nM | 39 nM | 178 nM | – | 91 | – | 431 nM | 168 nM | 34% | – | 34 nM | 8% | > 100 | 364 nM | – | 10% | > 10 mg/kg
5 | CCC1(CCCCN2CCN(c3ccc(Cl)c(Cl)c3)CC2)C(=O)Nc2ccccc21 (stereo not drawn) | 43 nM | 125 nM | 174 nM | – | 208 | 0.6 nM | 223 nM | 861 nM | 29% | – | 31 nM | 13% | > 100 | 1150 nM | – | 11% | > 10 mg/kg
6 | CCC1(CCCCN2CCN(c3ccc(Cl)cc3)CC2)C(=O)Nc2ccccc21 (stereo not drawn) | 42 nM | 93 nM | 245 nM | – | 245 | – | 141 nM | 399 nM | 34% | > 10 mg/kg | 70 nM | 9% | > 100 | 379 nM | – | 11% | –
7 | CCC1(CCCCN2CCN(c3ccc(Cl)cc3)CC2)C(=O)Nc2cc(F)ccc21 (stereo not drawn) | 33 nM | 215 nM | 130 nM | – | 272 | – | 99 nM | 177 nM | 29% | > 10 mg/kg | 46 nM | 9% | > 100 | 135 nM | – | 9% | –
8 | CCC1(CCCCN2CCN(c3ccc(Cl)cc3)CC2)C(=O)Nc2ccc(Cl)cc21 (stereo not drawn) | 17 nM | 175 nM | 14 nM | – | 159 | 1.1 nM | 23 nM | 8 nM | 23% | – | 10 nM | 21% | > 100 | 27 nM | – | 0% | > 10 mg/kg
